Bioassay records (PubChem)
Compounds with a hit are over-represented: about 2.3% of the library has one in this group of screens.
TRPC6 inh = blocks the mouse TRPC6 cation channel; Q61143; HEK293-TRPC6, membrane potential dye, ACh-evoked depolarization; hits give low values; B-score at 10 µM; 310,000 compounds, 1.1% hits;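 active = B-score under library mean minus 3 SD, initial fluorescence not abnormally high, positive integrated signal ratio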;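 also: B-score derived from integrated fluorescence ratio over the kinetic read; more negative B-score means stronger inhibition of depolarization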
Target sequence (Q61143 whole entry, looked up): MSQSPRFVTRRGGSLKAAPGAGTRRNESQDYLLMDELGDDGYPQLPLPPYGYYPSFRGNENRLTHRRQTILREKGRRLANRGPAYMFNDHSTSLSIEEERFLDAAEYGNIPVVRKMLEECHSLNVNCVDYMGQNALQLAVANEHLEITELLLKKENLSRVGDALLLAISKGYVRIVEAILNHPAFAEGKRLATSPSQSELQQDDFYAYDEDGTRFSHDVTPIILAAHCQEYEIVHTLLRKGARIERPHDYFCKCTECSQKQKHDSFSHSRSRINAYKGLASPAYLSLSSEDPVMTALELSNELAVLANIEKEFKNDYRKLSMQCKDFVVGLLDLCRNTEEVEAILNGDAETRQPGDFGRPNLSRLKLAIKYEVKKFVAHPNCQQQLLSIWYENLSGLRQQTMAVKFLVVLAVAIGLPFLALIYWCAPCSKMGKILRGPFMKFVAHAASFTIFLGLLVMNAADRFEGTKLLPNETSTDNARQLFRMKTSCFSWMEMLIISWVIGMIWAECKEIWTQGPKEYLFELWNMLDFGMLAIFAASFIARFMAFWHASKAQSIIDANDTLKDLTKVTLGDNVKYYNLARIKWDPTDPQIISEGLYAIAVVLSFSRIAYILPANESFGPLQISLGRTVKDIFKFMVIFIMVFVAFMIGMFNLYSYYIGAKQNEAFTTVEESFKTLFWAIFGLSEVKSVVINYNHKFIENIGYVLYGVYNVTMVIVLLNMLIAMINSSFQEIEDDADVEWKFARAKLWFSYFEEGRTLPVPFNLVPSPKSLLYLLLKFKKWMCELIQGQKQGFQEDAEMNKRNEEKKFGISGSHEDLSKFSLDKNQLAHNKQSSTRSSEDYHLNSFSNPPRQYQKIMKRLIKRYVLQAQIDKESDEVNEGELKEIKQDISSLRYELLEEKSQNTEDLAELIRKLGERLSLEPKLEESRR
TRPC6 activator = mouse TRPC6 channel activation | Q61143 | HEK293-TRPC6 membrane potential dye fluorescence; hits give high values | B-score at 10 µM | 310,000 compounds, 0.13% hits | AID 2550;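 active = B-score of the integrated fluorescence ratio above library mean plus 3 SD, and starting fluorescence ratio within library mean plus 5 SD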;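 also: higher score means more depolarization so channel activation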
TRPC4 potent = TRPC4 (mouse) allosteric potentiation; B-score at 10 µM; 310,000 compounds, 0.42% hits; HEK293 TRPC4beta/mu-opioid, DAMGO EC20, Fluo-4 Ca2+ flux; hits give high values;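 active = B-score of calcium response area above 5 SD of library B-scores, with initial fluorescence ratio within 5 SD of library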
TRPC4 inh = inhibitors of mouse TRPC4 channel | 300,000 compounds, 0.39% hits | HEK293 TRPC4beta/mu-opioid, DAMGO-evoked Fluo4 calcium flux; hits give low values | B-score at 10 µM | Q9QUQ5;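 active = B-score over 3 SD under the library average, no early fluorescence shift, positive overall ratio signal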
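Assay system: HEK293 cells with stable TRPC4beta plus mu-opioid receptor expression. Dosing: single dose. Measured by: Fluo4 Ca2+ flux fluorescence. Also added: DAMGO in two steps, submaximal then maximal. Read-out: B score from integrated Fluo4 fluorescence ratio.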
TRPC4 act = TRPC4 (mouse) channel activation; 310,000 compounds, 0.49% hits; B-score at 10 µM; AID 2237; Q9QUQ5; HEK293 TRPC4beta/mu-opioid, Fluo4 calcium fluorescence; hits give high values;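 active = B-score above 5 SD of library B-scores, and initial fluorescence ratio not above library mean plus 5 SD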;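 also: positive B-score marks a calcium rise read as TRPC4 activation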
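system = HEK293 cells stably co-expressing mouse TRPC4beta and mu-opioid receptor | schedule = Fluo4 dye loading 45 min at room temperature, 110 s recording | measure = B-scored integrated calcium fluorescence ratio | signal = Fluo4 calcium-sensitive dye fluorescence, kinetic, 1 Hz baseline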
A number is an active result.

Cc1nn(-c2ccccc2)c2nc(-c3ccccc3)cc(C(=O)N3CCOCC3)c12 was read as TRPC6 inh inactive, TRPC6 activator inactive, TRPC4 potent 14, TRPC4 inh inactive and TRPC4 act inactive.
`Cc1cc2oc(C(=O)N(Cc3ccccc3)C3CCS(=O)(=O)C3)cc(=O)c2cc1Cl` (stereo not given) gave TRPC6 inh inactive, TRPC6 activator inactive, TRPC4 potent 23, TRPC4 inh inactive and TRPC4 act inactive.
Screening COc1ccc(NC(=O)c2csc(C)c2)cc1OC returned TRPC6 inh inactive, TRPC6 activator inactive, TRPC4 potent inactive, TRPC4 inh inactive and TRPC4 act inactive.
For CCOC(=O)N1CCN(C(=O)COC(=O)CN(C)S(=O)(=O)c2ccc(NC(C)=O)cc2)CC1 the results were TRPC6 inh inactive, TRPC6 activator inactive, TRPC4 potent inactive, TRPC4 inh inactive and TRPC4 act inactive.
Screening Cc1cc(/C=N/NC(N)=S)c(C)n1-c1ccc(Cl)c(Cl)c1 returned TRPC6 inh inactive, TRPC6 activator inactive, TRPC4 potent inactive, TRPC4 inh inactive and TRPC4 act inactive.
`CC(C)CCn1c(O)c(N=NC(=O)c2ccco2)c2ccccc21` gave TRPC6 inh inactive, TRPC6 activator inactive, TRPC4 potent inactive, TRPC4 inh inactive and TRPC4 act inactive.
`O=C1CCCc2ccccc2N1Cc1ccccc1` gave TRPC6 inh inactive, TRPC6 activator inactive, TRPC4 potent inactive, TRPC4 inh inactive and TRPC4 act inactive.
`CN(Cc1ccccc1)C(=O)c1cn(C)c2ccc(S(=O)(=O)N3CCCC3)cc2c1=O` gave TRPC6 inh inactive, TRPC6 activator inactive, TRPC4 potent 12, TRPC4 inh inactive and TRPC4 act inactive.
`C=CSc1sc(Cl)c(N2CCOCC2)c1[N+](=O)[O-]` gave TRPC6 inh inactive, TRPC6 activator inactive, TRPC4 potent inactive, TRPC4 inh inactive and TRPC4 act inactive.
COc1ccc(/C=N/Nc2ncnc3sc4c(c23)CCCC4)cc1OC was read as TRPC6 inh inactive, TRPC6 activator inactive, TRPC4 potent inactive, TRPC4 inh inactive and TRPC4 act inactive.
For Cc1ccc2ncnc(NCCCN3CCOCC3)c2c1 the results were TRPC6 inh inactive, TRPC6 activator inactive, TRPC4 potent inactive, TRPC4 inh inactive and TRPC4 act inactive.
`O=C(CSc1nnc(CNC(=O)c2ccccc2)o1)NCc1ccccc1Cl` gave TRPC6 inh inactive, TRPC6 activator inactive, TRPC4 potent inactive, TRPC4 inh inactive and TRPC4 act inactive.
CCc1ccc(C(=O)C(C)OC(=O)c2nc3nc(C)cc(C)n3n2)cc1 (stereo not given) was read as TRPC6 inh inactive, TRPC6 activator inactive, TRPC4 potent inactive, TRPC4 inh inactive and TRPC4 act inactive.
`CCCCN(CC)CCNC(=O)c1cc2c(=O)[nH]c3ccccc3c2s1` gave TRPC6 inh inactive, TRPC6 activator inactive, TRPC4 potent inactive, TRPC4 inh inactive and TRPC4 act 48.
`Cc1cccc2c(N=Nc3ccc(S(=O)(=O)Nc4ccc(Cl)cc4)cc3[N+](=O)[O-])c(O)[nH]c12` gave TRPC6 inh inactive, TRPC6 activator inactive, TRPC4 potent inactive, TRPC4 inh inactive and TRPC4 act inactive.
COc1ccc(Br)cc1CN(C)C(=O)c1cnc(C)cn1 was read as TRPC6 inh inactive, TRPC6 activator inactive, TRPC4 potent inactive, TRPC4 inh inactive and TRPC4 act inactive.
CN1CCN(c2cc3c(c4c2[nH]c2ccccc24)C(=O)CC(C)(C)C3)CC1 was read as TRPC6 inh inactive, TRPC6 activator inactive, TRPC4 potent inactive, TRPC4 inh inactive and TRPC4 act 79.
For NCCCCCCNS(=O)(=O)c1cccc2c(Cl)cccc12 the results were TRPC6 inh inactive, TRPC6 activator inactive, TRPC4 potent inactive, TRPC4 inh inactive and TRPC4 act 95.
Screening Cc1nn(-c2ccccc2)c(Cl)c1C(=O)OCC(=O)N(C)c1c(N)n(Cc2ccccc2)c(=O)[nH]c1=O returned TRPC6 inh inactive, TRPC6 activator inactive, TRPC4 potent inactive, TRPC4 inh inactive and TRPC4 act inactive.
For O=C(CCNC(=O)Cn1ccc2ccccc2c1=O)NCCN1CCN(c2cccc(Cl)c2)CC1 the results were TRPC6 inh inactive, TRPC6 activator inactive, TRPC4 potent inactive, TRPC4 inh -6 and TRPC4 act inactive.
Cc1occc1C(=O)NCc1nc(-c2ccc(Cl)cc2)no1 was read as TRPC6 inh inactive, TRPC6 activator inactive, TRPC4 potent inactive, TRPC4 inh inactive and TRPC4 act inactive.
Screening CCCCCCCCCCOC(=O)Cn1c(COc2ccccc2C)[n+](C)c2ccccc21 returned TRPC6 inh inactive, TRPC6 activator inactive, TRPC4 potent inactive, TRPC4 inh -6 and TRPC4 act inactive.
Screening COc1ccccc1N1CCN(CCCNC(=O)Nc2ccccc2)CC1 returned TRPC6 inh inactive, TRPC6 activator inactive, TRPC4 potent inactive, TRPC4 inh -6 and TRPC4 act inactive.
Screening Cc1cc(OCCNCCO)cc(C)c1Cl returned TRPC6 inh inactive, TRPC6 activator inactive, TRPC4 potent 26, TRPC4 inh inactive and TRPC4 act 94.
Cc1cc(C)c(C(=O)c2ccc(C(=O)N(C(C)C)C(C)C)cc2)c(C)c1 was read as TRPC6 inh inactive, TRPC6 activator inactive, TRPC4 potent 10, TRPC4 inh inactive and TRPC4 act inactive.
`CN1CCN(c2ncnc3c2[nH]c2ccc(F)cc23)CC1` gave TRPC6 inh inactive, TRPC6 activator inactive, TRPC4 potent inactive, TRPC4 inh inactive and TRPC4 act inactive.
`Cc1ccc(C(C)C)c(OCC(=O)NN=C(CCl)CCl)c1` gave TRPC6 inh inactive, TRPC6 activator inactive, TRPC4 potent inactive, TRPC4 inh inactive and TRPC4 act inactive.
`CCOC(=O)c1cc(C#N)c(Oc2ccc(F)cc2)nc1-c1ccccc1` gave TRPC6 inh inactive, TRPC6 activator inactive, TRPC4 potent inactive, TRPC4 inh -5 and TRPC4 act inactive.
For CCCNC(=O)c1onc(CSc2ccc(Cl)cc2)c1C(=O)NC(C)C the results were TRPC6 inh inactive, TRPC6 activator inactive, TRPC4 potent inactive, TRPC4 inh inactive and TRPC4 act inactive.
CCOCCN1CCN(c2c(C)c(C)nc3cc(-c4cc(OC)cc(OC)c4)nn23)CC1 was read as TRPC6 inh inactive, TRPC6 activator inactive, TRPC4 potent inactive, TRPC4 inh inactive and TRPC4 act inactive.
`Cc1cnc(CNC(=O)c2ccc3oc(Cc4ccc(Cl)cc4)nc3c2)cn1` gave TRPC6 inh inactive, TRPC6 activator inactive, TRPC4 potent inactive, TRPC4 inh inactive and TRPC4 act inactive.
COC(=O)c1ccc(S(=O)(=O)N2CCN(C)CC2)n1C was read as TRPC6 inh inactive, TRPC6 activator inactive, TRPC4 potent inactive, TRPC4 inh inactive and TRPC4 act inactive.
